Experimental data: ChEMBL document CHEMBL4251752, “Integrated Strategy for Lead Optimization Based on Fragment Growing: The Diversity-Oriented-Target-Focused-Synthesis Approach” (J Med Chem, 2018)

Assays:
[1] = target: T1, Bromodomain-containing protein 4 (Homo sapiens, UniProt O60885); assay: Inhibition of TEV cleavage site-fused-GST tagged BRD4(BD1) (unknown origin) using SGRGK(Ac)CGK(Ac)-GLGK(Ac)GGAK(Ac)RHRKVG-peptide after 3 hrs by HTRF assay
Outline: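 GST-BRD4(BD1) purified on glutathione resin and by size exclusion; tetra-acetylated H4 peptide as ligand. Buffer 50 mM HEPES pH 7.5, 400 mM KF, 0.1% BSA, 0.5% DMSO final; 3 h at room temperature.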

[2] = target: T1, Bromodomain-containing protein 4; assay: Binding affinity to TEV cleavage site-fused-His-tagged BRD4(BD1) (unknown origin) by isothermal-titration calorimetry
Outline: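 BRD4(BD1) with His-tag cleaved by TEV, DTT removed, dialysed into 10 mM HEPES pH 7.5, 150 mM NaCl; compounds diluted in the final dialysate. Reverse titration (protein in syringe, ligand in cell), 13 injections at 15 or 25 °C, in triplicate. Data fitted to a one-site model for KD and ΔH; ΔG and TΔS derived from these.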

[3] = target: T1, Bromodomain-containing protein 4; assay: Binding affinity to TEV cleavage site-fused-His-tagged BRD4(BD1) (unknown origin) assessed as change in melting temperature at 10 uM by RT-PCR based thermal shift assay
Outline: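 His-tag removed by TEV cleavage before use; protein 2 μM final, compound 10 μM final (0.1% or 0.5% DMSO), thermal shift dye 1:1000, in 10 mM HEPES pH 7.5, 500 mM NaCl. After 1 min equilibration at 25 °C, heated 25–70 °C in 0.5 °C steps (25 s each); Tm from fluorescence melt curves, run in triplicate; ΔTm reported.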

Row | IC50 [1] [nM] | Kd [2] [nM] | ΔTm [3] [°C] | Structure (SMILES)
1 | 501 | 890 | 3.25 | CCn1cnc2c1c(=O)[nH]c(=O)n2Cc1ccc(CNS(=O)(=O)c2cccc(-c3ccccc3)c2)cc1
2 | 501 | 410 | 3.38 | CCn1cnc2c1c(=O)[nH]c(=O)n2Cc1ccc(CNS(=O)(=O)c2cnn(-c3ccccc3)c2)cc1
3 | 25100 |  |  | CCn1cnc2c1c(=O)[nH]c(=O)n2Cc1ccc(CN)cc1
4 | 631 | 770 | 3 | CCn1cnc2c1c(=O)[nH]c(=O)n2Cc1ccc(CNS(=O)(=O)c2ccc(C)cc2)cc1
5 | 1580 |  |  | CCn1cnc2c1c(=O)[nH]c(=O)n2Cc1ccc(CNS(=O)(=O)CCc2ccccc2)cc1
6 | 631 | 590 | 3.5 | CCn1cnc2c1c(=O)[nH]c(=O)n2Cc1ccc(CNS(=O)(=O)c2ccc(OCc3ccccc3)cc2)cc1
7 | 5010 |  |  | CCn1cnc2c1c(=O)[nH]c(=O)n2Cc1ccc(CNS(=O)(=O)CCN2CCOCC2)cc1
8 | 1260 |  |  | CCn1cnc2c1c(=O)[nH]c(=O)n2Cc1ccc(CNS(=O)(=O)c2cc(-c3ccno3)ccc2C)cc1
9 | 794 | 540 | 2.63 | CCn1cnc2c1c(=O)[nH]c(=O)n2Cc1ccc(CNS(=O)(=O)c2ccc(OC)cc2)cc1
10 | 398 |  | 1.5 | CCn1cnc2c1c(=O)[nH]c(=O)n2Cc1ccc(CNS(=O)(=O)c2ccc(-c3ccccc3)cc2)cc1
11 | 2000 |  |  | CCn1cnc2c1c(=O)[nH]c(=O)n2Cc1ccc(CNS(=O)(=O)c2ccc3oncc3c2)cc1
12 | 316 | 360 | 3.13 | CCn1cnc2c1c(=O)[nH]c(=O)n2Cc1ccc(CNS(=O)(=O)c2ccc(Oc3ccccc3)cc2)cc1
13 | 794 | 860 | 2.13 | CCn1cnc2c1c(=O)[nH]c(=O)n2Cc1ccc(CNS(=O)(=O)c2ccc3c(c2)n(C)c(=O)n3C)cc1
14 |  | 190 | 3.88 | CCn1cnc2c1c(=O)[nH]c(=O)n2Cc1ccc(CNS(=O)(=O)c2ccc3c(c2)CCCC(=O)N3)cc1
15 | 398 | 310 | 3 | CCn1cnc2c1c(=O)[nH]c(=O)n2Cc1ccc(CNS(=O)(=O)c2ccc3c(c2)CCC(=O)N3)cc1
